Reference: ChEMBL document CHEMBL1150687, “Three new cytotoxic sesterterpenes from a marine sponge Spongia sp” (J Nat Prod, 2003)
≈ marks a conversion by molar mass, not a printed value. Calls of active or inactive are those of the source. No cut-off for these calls is given here.

Tests used:
L1210 = assay: Cytotoxicity against mouse L1210 cells; type: functional, cell-based
HeLa = assay: Cytotoxicity against human HeLa cells; type: functional, cell-based
A549 = assay: Cytotoxicity against human A549 cells; type: functional, cell-based
KB = assay: Cytotoxicity against human KB cells; type: functional, cell-based
CCRF S-180 [1] = assay: Antitumor activity against mouse S180 cells xenografted ICR/kwl mouse assessed as increase in mouse life span at 5 mg/kg, ip relative to control; type: functional
In short: (§1)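 Female ICR/kwl mice (7 weeks, 19-21 g), six per group, inoculated ip with 0.1 mL sarcoma-180 suspension (1×10^7 cells/mL in saline). Compound dissolved in a little dimethylacetamide, suspended in 10% Tween 80-saline (1 mg/mL), given ip on days 1, 5 and 9 after inoculation. Survival followed; ILS (%) = (A/B − 1)×100 from weighed median survival days, treated versus untreated controls.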

CCRF S-180 [2] = assay: Antitumor activity against mouse S180 cells xenografted ICR/kwl mouse assessed as increase in mouse life span at 10 mg/kg, ip relative to control; type: functional; in short: as §1

Structure (SMILES) | IC50 (L1210) | IC50 (HeLa) | IC50 (A549) | IC50 (KB) | Activity (CCRF S-180 [1]; route intraperitoneal) | Activity (CCRF S-180 [1]) | Activity (CCRF S-180 [2]) | Activity (CCRF S-180 [2]; route intraperitoneal)
CC1(C)CCC[C@]2(C)[C@H]3C[C@@H](O)[C@]4(C)c5cocc5CC[C@H]4[C@]3(C)CC[C@@H]12 | > 50 µg/mL | 19.5 µg/mL (≈ 52.6 µM) | > 50 µg/mL | > 50 µg/mL | – | – | – | –
CC1(C)CCC[C@]2(C)[C@H]3C[C@@H](O)[C@]4(C)[C@H]5COC(=O)C5=CC[C@H]4[C@]3(C)CC[C@@H]12 | 1.6 µg/mL (≈ 4.14 µM) | 16.5 µg/mL (≈ 42.7 µM) | 16.5 µg/mL (≈ 42.7 µM) | 17.1 µg/mL (≈ 44.2 µM) | 50.3% | – | – | –
CO[C@@H]1C[C@H]2[C@]3(C)CC[C@H]4C(C)(C)CCC[C@]4(C)[C@H]3C[C@@H](OC(C)=O)[C@]2(C)C2=C1C(=O)O[C@H]2O | 2.2 µg/mL (≈ 4.64 µM) | 5.3 µg/mL (≈ 11.2 µM) | 5.3 µg/mL (≈ 11.2 µM) | 15.6 µg/mL (≈ 32.9 µM) | – | – | – | –
CC1(C)CCC[C@]2(C)[C@H]3C[C@@H](O)[C@]4(C)[C@@H]5C(=CC[C@H]4[C@]3(C)CC[C@@H]12)C(=O)O[C@H]5O | 2.3 µg/mL (≈ 5.71 µM) | 15 µg/mL (≈ 37.3 µM) | 14.8 µg/mL (≈ 36.8 µM) | 14.3 µg/mL (≈ 35.5 µM) | – | inactive | – | –
CO[C@@]12[C@H](COC(N)=O)C3=C(C(=O)C(C)=C(N)C3=O)N1C[C@@H]1N[C@@H]12 [MITOMYCIN] | 0.02 µg/mL (≈ 0.0598 µM) | 0.015 µg/mL (≈ 0.0449 µM) | 0.02 µg/mL (≈ 0.0598 µM) | 0.015 µg/mL (≈ 0.0449 µM) | – | – | – | –
O=c1[nH]cc(F)c(=O)[nH]1 [FLUOROURACIL] | – | – | – | – | 32.9% | – | Active | –
CC(=O)O[C@@H]1C[C@@H]2[C@@]3(C)CCCC(C)(C)[C@@H]3CC[C@@]2(C)[C@@H]2CC=C3CO[C@@H](O)[C@@H]3[C@@]12C | 2.1 µg/mL (≈ 4.88 µM) | 22.5 µg/mL (≈ 52.2 µM) | 29.4 µg/mL (≈ 68.3 µM) | 16.2 µg/mL (≈ 37.6 µM) | – | – | – | 28%
CC(=O)O[C@@H]1C[C@@H]2[C@@]3(C)CCCC(C)(C)[C@@H]3CC[C@@]2(C)[C@@H]2CC=C3C(=O)O[C@@H](O)[C@@H]3[C@@]12C | 13.2 µg/mL (≈ 29.7 µM) | 26 µg/mL (≈ 58.5 µM) | 23.7 µg/mL (≈ 53.3 µM) | 18.5 µg/mL (≈ 41.6 µM) | – | – | – | –
